TRPML3 ag – human TRPML3 channel agonists, primary screen, cell-based, HEK293 TRPML3-YFP, Fluo-8 calcium fluorescence, 3 µM; Mucolipin-3 (Homo sapiens), Q8TDD5; activation, % at 3 µM; 220,000 compounds, 0.29% hits; 100% = the carbachol control signal;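 active = activation above its plate's cutoff, the mean activation of the plate's test wells plus 3 SD, cut at about 12% in these data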;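 also: 0% = DMSO only wells and 100% = carbachol wells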
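Material: TRPML3-YFP stable HEK293 cells | Dosing: One concentration, 3 µM nominal, 0.3% DMSO | Timing: 125 s total fluorescence read per well | Technique: Fluo-8 calcium dye fluorescence, ex 470-495, em 515-575 nm | Measure: Percent activation from peak-to-basal fluorescence ratio, scaled between DMSO and carbachol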
TRPN1 ag – zebrafish TRPN1 channel agonists, primary screen, cell-based, HEK293, calcium fluorescence. transient receptor potential cation channel N1 (TRPN1/NompC), Danio rerio. HEK293 zebrafish TRPN1-YFP, Fluo-8 calcium fluorescence; 100% = response to 87 µM carbachol. activation, % at 3 µM. 220,000 compounds, 0.18% hits. AID 1424, 2008;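 active = activation above its plate's cutoff, the mean activation of test wells on that plate plus 3 SD, cut at about 19% in these data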;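 also: 0% = DMSO alone and 100% = 87 µM carbachol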
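Material: zebrafish TRPN1-YFP in HEK293 cells. Doses: one dose of 3 µM, 0.3% DMSO. Incubation: dye 1 h 37 °C plus 30 min RT. Measured by: intracellular calcium fluorescence with Fluo-8.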
CHO parental Ca – ATP-evoked calcium signal inhibitors, parental CHO, primary screen, counter-screen for OX1R antagonist project, cell-based, fluorescence, Fluo-8 calcium dye; inhibition, % at 5.6 µM; parental CHO-K1, ATP-induced calcium, Fluo-8 fluorescence; 330,000 compounds, 0.63% hits;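 active = inhibition above that plate's mean sample inhibition plus 3 SD, cut at about 26% in these data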;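 also: 0% = ATP-challenged DMSO wells and 100% = DMSO wells without ATP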
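Test system: untransfected parental CHO cell line. Compound: one dose, 5.6 µM nominal. Detection: intracellular calcium via Fluo-8 no-wash fluorescent dye. Measure: % inhibition. Benchmarks: ATP-challenged DMSO wells low, unchallenged DMSO wells high.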
OX1R antag-1 – OX1R (HCRTR1) antagonists, primary screen, fluorescence, CHO/OX1R cells, Fluo-8 calcium, orexin A | Orexin/Hypocretin receptor type 1 (Homo sapiens), O43613 | Fluo-8 calcium fluorescence | inhibition, % at 5 µM | 330,000 compounds, 0.43% hits;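 active = inhibition above its plate's threshold, mean inhibition of all tested compounds on the plate plus 3 SD, cut at about 37% in these data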;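 also: 0% = orexin A challenge wells and 100% = SB-334867-A antagonist wells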
Target sequence (O43613 whole entry, looked up): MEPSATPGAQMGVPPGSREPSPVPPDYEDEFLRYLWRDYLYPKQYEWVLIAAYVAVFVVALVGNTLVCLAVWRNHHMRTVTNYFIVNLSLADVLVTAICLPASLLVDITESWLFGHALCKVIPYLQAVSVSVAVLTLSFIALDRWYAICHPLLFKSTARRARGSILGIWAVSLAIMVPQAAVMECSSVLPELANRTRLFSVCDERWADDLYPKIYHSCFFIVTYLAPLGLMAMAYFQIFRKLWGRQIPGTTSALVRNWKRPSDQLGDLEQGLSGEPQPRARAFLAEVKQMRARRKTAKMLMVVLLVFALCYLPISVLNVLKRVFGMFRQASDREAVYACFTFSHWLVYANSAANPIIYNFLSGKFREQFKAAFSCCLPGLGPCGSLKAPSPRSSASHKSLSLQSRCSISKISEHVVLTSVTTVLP
OX1R antag-2 – antagonists of human orexin 1 receptor (OX1R); Orexin/Hypocretin receptor type 1 (Homo sapiens), O43613; OX1R-expressing cells, FRET antagonist read-out; inhibition, % at 6.6 µM; 330,000 compounds, 1.8% hits; in the data active = inhibition mostly above about 38%, no sharp cut-off; inactive = mostly below about 40%;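 also: 0% = agonist challenge alone and 100% = reference antagonist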
Starred values were filed as active, the others as inactive; x = not tested or not shown. Sampled rows, rich in hits. Any-hit rate of the full collection: about 2.5%.

SMILES	TRPML3 ag	TRPN1 ag	CHO parental Ca	OX1R antag-1	OX1R antag-2
Cc1c(C(c2ccccc2)c2c(C)n(C)n(-c3ccccc3)c2=O)c(=O)n(-c2ccccc2)n1C	x	x	-8.0	-17.4	0.1
Cc1n[nH]c(=O)c2c(NC(=O)CSc3nc4ccccc4c(=O)n3-c3ccc(OC(F)F)cc3)oc(C)c12	x	x	-21.3	-7.9	76.3*
Cc1sc(NC(=O)c2ccc(Cl)s2)c(C(N)=O)c1C	-0.1	0.1	-29.7	-6.1	47.5*
Cc1ccc(S(=O)(=O)N2CCCCC2)cc1C(=O)N(CCc1ccccc1)Cc1ccccc1	x	x	-8.4	-23.8	15.5
Cc1ccc2nc(/C(C#N)=C\c3cc(C)n(-c4cccc([N+](=O)[O-])c4)c3C)[nH]c2c1	0.3	-0.6	1.7	-1.8	58.7*
N#CC(/C(=N/S(=O)(=O)c1cccs1)c1ccccc1)c1nc2ccccc2[nH]1 (stereo not given)	0.5	0.5	-12.1	-17.8	43.1*
O=C(Nc1cccc(F)c1)Nc1ccc2c(c1)CCC2	x	x	22.2	-1.6	24.4
CCOc1ccccc1NC(=O)CCCc1ccc(OC)c(C)c1	x	x	-30.1	-30.8	-0.1
CSc1cccc(NC(=O)CC(C)n2ccnc2)c1 (stereo not given)	x	x	1.3	-12.8	9.2
CC(=O)N[C@H](Cc1c[nH]c2ccccc12)C(=O)O	x	x	-3.4	4.1	15.8
COc1ccc(OC2C(=O)N(Cc3ccc4c(c3)OCO4)C2c2cccs2)cc1 (stereo not given)	0.8	0.1	40.9*	57.9*	16.9
Cc1ccc(NC(=O)CCNC(=O)c2ccccc2Cl)cc1S(=O)(=O)N1CCOCC1	x	x	-11.5	-4.2	6.5
CCN(CC)S(=O)(=O)c1ccc(C(=O)Nn2cnnc2)cc1	x	x	2.6	-12.1	6.0
Cc1ccc(NC2=C(Cl)C(=O)OC2OC(=O)c2ccccc2)c(C)c1 (stereo not given)	0.1	-1.0	-1.4	-2.7	12.1
Nc1nc2c(c(=O)[nH]1)C(c1cccc3ccccc13)C1=C(N2)c2ccccc2C1=O (stereo not given)	0.3	1.1	x	x	x
COc1cc2c(cc1NC(=O)COC(=O)[C@@H](NS(=O)(=O)c1ccccc1)C(C)C)oc1ccccc12	0.8	0.5	-5.4	19.6	74.6*
CCOc1ccc(NC(=O)CSc2ncc(-c3ccc(F)cc3)n2Cc2ccco2)cc1	-0.9	-1.4	-2.9	11.8	15.6
CCOC(=O)c1cnc(-n2nc(C)cc2C)nc1NC	-0.2	-0.2	-3.9	-10.5	7.1
Cc1ccc(C)c(C(=O)COC(=O)c2nn(C)c(=O)c3ccccc23)c1	x	x	-27.1	-0.8	33.0*
Cc1ccc(S(=O)(=O)N2CCC(C(=O)OCC(=O)N3CCCC3=O)CC2)cc1C	x	x	-8.1	-9.0	1.3
CC(C)NC(=O)NC(=O)COC(=O)c1ccc([N+](=O)[O-])cc1Cl	1.0	1.0	-4.2	-12.6	28.8
CN(C)C=Nc1c(Br)cc(Br)c2nonc12	7.6	8.2	64.4*	58.0*	42.7
COc1ccc(CNC(=O)C(C)N2C(=O)NC(c3ccccc3)(c3ccccc3)C2=O)cc1 (stereo not given)	x	x	-32.9	16.3	35.3*
N/C(=N\O)c1ccc([N+](=O)[O-])s1	-0.2	-0.7	-2.4	-8.4	46.9*
O=C(Nc1nccs1)c1ccc(-c2ccc(Cl)cc2)o1	-0.5	-2.8	-31.0	5.7	49.4*
SMILES	TRPML3 ag	TRPN1 ag	CHO parental Ca	OX1R antag-1	OX1R antag-2
O=C(CNC(=O)c1ccccc1Cl)N/N=C/c1ccc([N+](=O)[O-])s1	0.0	2.1	-3.5	-24.5	51.1*
COc1ccccc1N1C(=O)c2cccc3c(C(=O)O)ccc(c23)C1=O	0.5	-0.9	-1.8	-0.4	38.1*
O=C(O)C(Cc1c[nH]c2ccccc12)NS(=O)(=O)c1ccccc1 (stereo not given)	1.1	1.4	-11.8	3.4	6.6
Cc1nnc(NC(=O)C23CC4CC(CC(C4)C2)C3)s1	x	x	-0.3	-9.3	-5.2
CNC(=O)c1cc(S(=O)(=O)Nc2ccc(C)cc2C)ccc1C	x	x	-3.9	2.0	4.8
CC(CC(=O)N1CCN(c2cccc(Cl)c2)CC1)S(=O)(=O)c1ccc2c(c1)NC(=O)CO2 (stereo not given)	x	x	78.1*	57.4*	60.2*
COc1cc(-c2noc(C)c2-c2ccc3[nH]ccc3c2)cc(OC)c1OC	x	x	-7.3	-0.2	33.4
Cc1cc(C)n(-c2cccc(Cl)c2C#N)n1	0.4	-1.4	-7.3	-6.6	11.8
CSc1ccccc1NC(=O)c1noc(C)c1[N+](=O)[O-]	x	x	3.6	-8.8	29.5
Cc1oc2c(c1C(=O)NCc1cccnc1)C(=O)c1ccccc1C2=O	0.8	1.5	-7.6	-31.7	45.6*
O=C(/C=C/c1ccc(Cl)c([N+](=O)[O-])c1)Nc1cccnc1	1.2	1.8	-17.5	3.4	54.4*
O=C(CSc1nc2ccc(Cl)cc2[nH]1)NC1CCCc2ccccc21 (stereo not given)	-1.0	-0.6	-1.4	-10.3	73.2*
O=[N+]([O-])c1ccc(/C=C/C2=NN(c3ccccc3)C(c3ccco3)C2)o1 (stereo not given)	20.5*	23.3*	x	x	x
O=C(COC(=O)C1CC2CCCC(C1)C2=O)NNC(=O)c1ccc([N+](=O)[O-])cc1 (stereo not given)	x	x	-0.2	-15.4	69.2*
COc1ccc(C2CC(C)(c3ccc(OC)cc3OC)Nc3ccccc3N2)c(OC)c1 (stereo not given)	3.2	0.0	71.5*	38.0*	40.5
CCN(CC)CCCNC(=O)C1CCN(c2ncnc3c2sc2cccc(F)c23)CC1	0.2	-0.8	-11.1	-18.5	31.1
CCCCCC/C(C)=C1/SC(=S)NC1=O	0.3	1.3	-5.6	13.6	45.0*
CN(C)C(=O)c1noc2cc([N+](=O)[O-])ccc12	1.0	0.3	1.6	-4.8	52.4*
CSCCC(NC(=O)c1ccc([N+](=O)[O-])cc1Cl)C(=O)OC1CCCCC1=O (stereo not given)	x	x	-9.5	-19.4	66.5*
CN(C)/C(=N\S(=O)(=O)c1ccc(Cl)cc1)c1ccc(F)cc1	x	x	-0.5	-16.6	11.1
CC(=O)Cc1nsc(NC(=O)c2oc(-c3ccccc3Cl)cc2C)n1	0.0	0.5	-16.4	-11.5	17.6
CC(C)C[C@H]1C(=O)N2CCC[C@H]2[C@]2(O)O[C@](NC(=O)C3C=C4c5cccc6[nH]c(Br)c(c56)C[C@H]4N(C)C3)(C(C)C)C(=O)N12 (stereo not given in full)	x	x	-17.6	-6.8	58.1*
CCCCCCCCCCOC(=O)Cn1c(COc2ccc(Cl)cc2)[n+](C)c2ccccc21	x	x	33.4*	21.3	6.5
CN1C(=O)c2ccc(C(=O)Nc3ccccc3O)cc2C1=O	x	x	-0.9	-6.6	40.5*

Compound activity: PubChem BioAssay, The Scripps Research Institute Molecular Screening Center
